Test results: ChEMBL document CHEMBL3351885, “Putative kappa opioid heteromers as targets for developing analgesics free of adverse effects” (J Med Chem, 2014)
Active and inactive are the calls of the source.

How the values were obtained:
[1] = target: Mu-type opioid receptor (Homo sapiens) (UniProt P35372); assay: Agonist activity at human mu opioid receptor expressed in HEK293 cells assessed as induction of intracellular calcium release by FLIPR assay; format: functional, cell-based
Procedure, shortened: (§1)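 HEK293 cells stably carrying chimeric Δ6-Gαqi-myr, transiently transfected with one or two opioid receptor cDNAs (200 ng/20000 cells, Lipofectamine 2000). Cells were reseeded at 24 h and assayed 48 h post-transfection with a FLIPR Ca2+ kit. Fluorescence was read for 90 s after ligand addition to build concentration-response curves; mean ± SEM, n = 3−5.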

[2] = target: Opioid receptors; mu & delta (Homo sapiens) (UniProt P41143+P35372); assay: Agonist activity at human mu-delta opioid receptor expressed in HEK293 cells assessed as induction of intracellular calcium release by FLIPR assay; format: functional, cell-based; procedure, shortened: as §1
[3] = target: T1, Opioid receptors; mu & kappa (Homo sapiens) (UniProt P41145+P35372); assay: Agonist activity at human mu-kappa opioid receptor expressed in HEK293 cells assessed as induction of beta-arrestin 2 recruitment incubated for 60 mins by fluorescent microscopy; format: cell-based
Procedure, shortened: (§2)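 HEK293 cells were transiently transfected with single or paired opioid receptors, replated on chamber slides after 24 h and left overnight. Ligands in serum-free medium were applied for 60 min at 37 °C. Cells were fixed in 4% paraformaldehyde, then stained with goat anti-β-arrestin2 (1 μg/mL, 4 °C overnight), fluorescent anti-goat secondary (30 min, RT) and DAPI. A brighter membrane on fluorescence microscopy scored as recruitment.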

Mus musculus [4] = assay: Antinociceptive effect in intrathecally dosed ICR-CD1 mouse co-treated with kappa opioid receptor antagonist norB-NI by tail flick test; format: functional, organism-based
Mus musculus [5] = assay: Antinociceptive effect in intracerebroventricularly dosed ICR-CD1 mouse assessed as drug tolerance development measured after 25 hrs by tail flick test; format: functional, organism-based
Procedure, shortened: (§3)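 Acute tolerance: the highest (ED80−90) dose of the day-1 dose-response curve was given again 24 h later to the same mice in the tail-flick test. No significant difference between days was scored as no tolerance.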

Mus musculus [6] = assay: Antinociceptive effect in intrathecally dosed ICR-CD1 mouse assessed as drug tolerance development measured after 25 hrs by tail flick test; format: functional, organism-based; procedure, shortened: as §3
Mus musculus [7] = assay: Potency ratio, ratio,of ED50 for antinociceptive effect in intracerebroventricularly dosed ICR-CD1 mouse to ED50 for intrathecally dosed ICR-CD1 mouse by tail flick test; format: functional
Mus musculus [8] = assay: Antinociceptive effect in intrathecally dosed ICR-CD1 mouse co-treated with delta opioid receptor antagonist NTB by tail flick test; format: functional, organism-based
[9] = target: T1, Opioid receptors; mu & kappa (Homo sapiens); assay: Agonist activity at human mu-kappa opioid receptor expressed in HEK293 cells assessed as induction of intracellular calcium release by FLIPR assay; format: functional, cell-based; procedure, shortened: as §1
[10] = target: Delta-type opioid receptor (Homo sapiens) (UniProt P41143); assay: Agonist activity at human delta opioid receptor expressed in HEK293 cells assessed as induction of intracellular calcium release by FLIPR assay; format: functional, cell-based; procedure, shortened: as §1
Mus musculus [11] = assay: Ratio of antinociceptive effect in intrathecally dosed ICR-CD1 mouse in presence of 500 nmol naloxone to antinociceptive effect in intrathecally dosed ICR-CD1 mouse in absence of 500 nmol naloxone; format: functional
[12] = target: Delta-type opioid receptor (Homo sapiens) (UniProt P41143); assay: Agonist activity at human delta opioid receptor expressed in HEK293 cells assessed as induction of beta-arrestin 2 recruitment incubated for 60 mins by fluorescent microscopy; format: cell-based; procedure, shortened: as §2
[13] = target: T2, Opioid receptors; delta & kappa (Homo sapiens) (UniProt P41145+P41143); assay: Agonist activity at human kappa-delta opioid receptor expressed in HEK293 cells assessed as induction of beta-arrestin 2 recruitment incubated for 60 mins by fluorescent microscopy; format: cell-based; procedure, shortened: as §2
Mus musculus [14] = assay: Rewarding effect in ICR-CD1 mouse at 0.3 to 10 mg/kg, sc by conditioned place preference assay; format: functional, organism-based
Procedure, shortened: (§4)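 Two-chamber place conditioning with rod versus mesh floors. Bias was taken in a 20 min free-exploration pretest, and groups were counterbalanced. Drug or vehicle (saline with 1% DMSO) was paired with one chamber and saline with the other, injected sc 20 min before 30 min confinement. Four drug and four saline sessions alternated daily. Tests of 20 min came after the 4th and 8th sessions. Score = change in CS+ time from pretest; Bonferroni t test against vehicle.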

Mus musculus [15] = assay: Antinociceptive effect in ICR-CD1 mouse dosed intrathecally twice on day 1 and day 2 followed by injection with same dose on day 3 by tail flick test; format: functional
[16] = target: T2, Opioid receptors; delta & kappa (Homo sapiens); assay: Agonist activity at human delta-kappa opioid receptor expressed in HEK293 cells assessed as induction of intracellular calcium release by FLIPR assay; format: functional, cell-based; procedure, shortened: as §1
Mus musculus [17] = assay: Physical dependence in ICR-CD1 mouse assessed as induction of jumps over 10 mins period at 2.5 to 10 mg/kg, sc dosed three times daily for 4 days and 10 mg/kg, sc on day 5 followed 3 hrs later by single 10 mg/kg, sc naloxone; format: organism-based; settings: in vivo
Procedure, shortened: (§5)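 Mice received sc drug three times daily for 4 days (2.5−10 mg/kg), then 10 mg/kg on day 5, with sc naloxone 3 h later. Jumps were counted over 10 min. A morphine group served as control.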

Mus musculus [18] = assay: Physical dependence in ICR-CD1 mouse assessed as induction of jumps over 10 mins period at 2.5 to 10 mg/kg, sc dosed three times daily for 4 days and 10 mg/kg, sc on day 5 followed 3 hrs later by single 50 mg/kg, sc naloxone; format: organism-based; settings: in vivo; procedure, shortened: as §5
Mus musculus [19] = assay: Antinociceptive effect in sc dosed ICR-CD1 mouse by tail flick test; format: functional
Procedure, shortened: (§6)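 Male ICR-CD1 mice, 17−25 g. Tail-flick latency was taken before dosing and at the compound's peak time, with a 10 s cutoff. Response was expressed as %MPE = (test − control)/(10 − control) × 100. Three groups of 8−10 mice per dose-response curve, each mouse used once. ED50 with 95% CI came from nonlinear regression.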

Mus musculus [20] = assay: Antinociceptive effect in intrathecally dosed ICR-CD1 mouse co-treated with mu opioid receptor antagonist beta-FNA by tail flick test; format: functional, organism-based
Mus musculus [21] = assay: Antinociceptive effect in intracerebroventricularly dosed ICR-CD1 mouse by tail flick test; format: functional; procedure, shortened: as §6
[22] = target: Mu-type opioid receptor (Homo sapiens) (UniProt P35372); assay: Agonist activity at human mu opioid receptor expressed in HEK293 cells assessed as induction of beta-arrestin 2 recruitment incubated for 60 mins by fluorescent microscopy; format: cell-based; procedure, shortened: as §2
Mus musculus [23] = assay: Antinociceptive effect in intrathecally dosed ICR-CD1 mouse by tail flick test; format: functional; procedure, shortened: as §6
Mus musculus [24] = assay: Antinociceptive effect in intracerebroventricularly dosed ICR-CD1 mouse assessed as peak time for antinociceptive effect by tail flick test; format: functional
Procedure, shortened: (§7)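 Peak time in the mouse tail-flick test was set by measuring antinociception at 5, 10, 20, 30 and 60 min after dosing; latency cutoff 10 s; response expressed as %MPE.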

Mus musculus [25] = assay: Antinociceptive effect in sc dosed ICR-CD1 mouse by tail flick test relative to morphine; format: functional
Mus musculus [26] = assay: Antinociceptive effect in orally dosed ICR-CD1 mouse by tail flick test; format: functional; settings: po; procedure, shortened: as §6
Mus musculus [27] = assay: Rewarding effect in ICR-CD1 mouse at 0.3 to 10 mg/kg, sc in presence of naloxone by conditioned place preference assay; format: functional, organism-based
Mus musculus [28] = assay: Antinociceptive effect in intrathecally dosed ICR-CD1 mouse assessed as peak time for antinociceptive effect by tail flick test; format: functional; procedure, shortened: as §7
[29] = target: Kappa-type opioid receptor (Homo sapiens) (UniProt P41145); assay: Agonist activity at human kappa opioid receptor expressed in HEK293 cells assessed as induction of beta-arrestin 2 recruitment incubated for 60 mins by fluorescent microscopy; format: cell-based; procedure, shortened: as §2
[30] = target: Kappa-type opioid receptor (Homo sapiens) (UniProt P41145); assay: Agonist activity at human kappa opioid receptor expressed in HEK293 cells assessed as induction of intracellular calcium release by FLIPR assay; format: functional, cell-based; procedure, shortened: as §1
Mus musculus [31] = assay: Induction of aversion in ICR-CD1 mouse at 0.3 to 10 mg/kg, sc by conditioned place preference assay; format: organism-based; parameters: dose 0.3-10 mg/kg, route subcutaneous; settings: in vivo; procedure, shortened: as §4
Mus musculus [32] = assay: Induction of aversion in ICR-CD1 mouse at 0.1 to 1 mg/kg, sc by conditioned place preference assay; format: organism-based; parameters: dose 0.1-1 mg/kg, route subcutaneous; settings: in vivo; procedure, shortened: as §4

Chain of Opioid receptors; mu & delta (Homo sapiens) (P35372 whole entry, looked up): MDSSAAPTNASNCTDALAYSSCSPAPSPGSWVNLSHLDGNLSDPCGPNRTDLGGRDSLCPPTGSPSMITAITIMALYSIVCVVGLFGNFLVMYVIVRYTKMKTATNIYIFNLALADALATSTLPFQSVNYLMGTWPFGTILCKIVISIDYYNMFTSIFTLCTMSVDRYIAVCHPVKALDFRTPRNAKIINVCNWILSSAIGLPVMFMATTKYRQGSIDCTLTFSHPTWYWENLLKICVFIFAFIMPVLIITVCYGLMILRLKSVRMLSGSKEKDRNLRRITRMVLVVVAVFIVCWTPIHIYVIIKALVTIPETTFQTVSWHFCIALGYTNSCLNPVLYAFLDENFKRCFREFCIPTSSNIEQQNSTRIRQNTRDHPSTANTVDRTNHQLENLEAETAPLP
Chain of Opioid receptors; mu & delta (Homo sapiens) (P41143 whole entry, looked up): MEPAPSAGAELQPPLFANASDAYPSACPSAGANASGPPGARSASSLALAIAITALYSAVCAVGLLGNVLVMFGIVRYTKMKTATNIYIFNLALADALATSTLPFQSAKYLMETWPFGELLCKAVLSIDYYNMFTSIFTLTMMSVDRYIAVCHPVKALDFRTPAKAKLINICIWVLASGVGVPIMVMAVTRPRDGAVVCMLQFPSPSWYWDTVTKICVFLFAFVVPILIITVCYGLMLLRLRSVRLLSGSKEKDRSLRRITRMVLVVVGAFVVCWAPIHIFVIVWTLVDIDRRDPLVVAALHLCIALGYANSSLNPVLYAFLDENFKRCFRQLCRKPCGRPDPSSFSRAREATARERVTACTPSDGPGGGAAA
Chain of Mu-type opioid receptor (Homo sapiens) (P35372 whole entry): as the sequence (P35372 whole entry, looked up) above
T1 sequence (P35372 whole entry, looked up): as above
T1 sequence (P41145 whole entry, looked up): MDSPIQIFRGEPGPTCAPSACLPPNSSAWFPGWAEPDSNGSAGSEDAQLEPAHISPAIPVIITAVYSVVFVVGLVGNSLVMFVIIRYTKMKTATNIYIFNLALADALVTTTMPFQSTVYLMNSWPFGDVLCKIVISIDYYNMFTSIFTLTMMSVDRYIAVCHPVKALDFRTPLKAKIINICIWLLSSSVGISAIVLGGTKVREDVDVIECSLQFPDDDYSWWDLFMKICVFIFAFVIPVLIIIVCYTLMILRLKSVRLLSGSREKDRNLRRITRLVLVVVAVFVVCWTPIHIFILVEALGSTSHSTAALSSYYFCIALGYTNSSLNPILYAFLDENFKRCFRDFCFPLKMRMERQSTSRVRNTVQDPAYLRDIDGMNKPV
Chain of Kappa-type opioid receptor (Homo sapiens) (P41145 whole entry): as the sequence (P41145 whole entry, looked up) above
Chain of Delta-type opioid receptor (Homo sapiens) (P41143 whole entry): as the sequence (P41143 whole entry, looked up) above
T2 sequence (P41143 whole entry, looked up): as above
T2 sequence (P41145 whole entry, looked up): as the sequence (P41145 whole entry, looked up) above

O=C(N[C@@H]1CC[C@@]2(O)[C@H]3Cc4ccc(O)c5c4[C@@]2(CCN3CC2CC2)[C@H]1O5)c1cc2ccccc2[nH]1
Activity [1]: Active | Activity [2]: Active | Activity [3]: inactive | Activity (Mus musculus [4]): Active | Activity (Mus musculus [5]): Active | Activity (Mus musculus [6]): Active | Ratio ED50 (Mus musculus [7]): 59 | Activity (Mus musculus [8]): Active | Activity [9]: Active | Activity [10]: Active | Ratio (Mus musculus [11]): 15 | Activity [12]: Active | Activity [13]: inactive | Activity (Mus musculus [14]): Dose-dependent effect | ED50 (Mus musculus [15]): 29.47 pmol | Activity [16]: Active | Activity (Mus musculus [17]): Non-toxic | Activity (Mus musculus [18]): Non-toxic | ED50 (Mus musculus [19]): 0.97 mg/kg | Activity (Mus musculus [20]): Active | ED50 (Mus musculus [21]): 1252.2 pmol | Activity [22]: Active | ED50 (Mus musculus [23]): 21.27 pmol | Time (Mus musculus [24]): 10 min | Ratio ED50 (Mus musculus [25]): 9 | ED50 (Mus musculus [26]): 9.08 mg/kg | Activity (Mus musculus [27]): inactive | Time (Mus musculus [28]): 10 min | Activity [29]: Active | Activity [30]: Active | Activity (Mus musculus [31]): Non-toxic

O=C(N[C@@H]1CC[C@@]2(O)[C@H]3Cc4ccc(O)c5c4[C@@]2(CCN3CC2CC2)[C@H]1O5)c1ccc2[nH]ccc2c1
Activity [9]: Active | Activity [16]: Active | MPE (Mus musculus [21]): <60% | MPE (Mus musculus [23]): <60% | Time (Mus musculus [28]): 20 min

O=C(N[C@@H]1CC[C@@]2(O)[C@H]3Cc4ccc(O)c5c4[C@@]2(CCN3CC2CC2)[C@H]1O5)c1cc2ccccc2o1
Activity [1]: Active | Activity [2]: Active | Activity (Mus musculus [5]): Active | Activity (Mus musculus [6]): Active | Ratio ED50 (Mus musculus [7]): 3 | Activity [9]: Active | Activity [10]: Active | Activity [16]: Active | ED50 (Mus musculus [21]): 580.8 pmol | ED50 (Mus musculus [23]): 191.9 pmol | Time (Mus musculus [24]): 10 min | Time (Mus musculus [28]): 10 min | Activity [30]: Active

O=C(N[C@@H]1CC[C@@]2(O)[C@H]3Cc4ccc(O)c5c4[C@@]2(CCN3CC2CC2)[C@H]1O5)c1cc2cc(Cl)ccc2[nH]1
Activity [9]: Active | Activity [16]: Active | MPE (Mus musculus [21]): <60% | MPE (Mus musculus [23]): <60% | Time (Mus musculus [28]): 20 min

O=C(N[C@@H]1CC[C@@]2(O)[C@H]3Cc4ccc(O)c5c4[C@@]2(CCN3CC2CC2)[C@H]1O5)c1c[nH]c2ccccc12
Activity (Mus musculus [6]): Active | Activity [9]: Active | Activity [16]: Active | MPE (Mus musculus [21]): <60% | ED50 (Mus musculus [23]): 29.39 pmol | Time (Mus musculus [28]): 20 min

COC(=O)[C@@H]1C[C@H](OC(C)=O)C(=O)[C@H]2[C@@]1(C)CC[C@H]1C(=O)O[C@H](c3ccoc3)C[C@]21C [SALVINORIN A]
Activity (Mus musculus [32]): Toxic

Cn1c(C(=O)N[C@@H]2CC[C@@]3(O)[C@H]4Cc5ccc(O)c6c5[C@@]3(CCN4CC3CC3)[C@H]2O6)cc2ccccc21
Activity [1]: Active | Activity [2]: Active | Activity (Mus musculus [5]): Active | Activity (Mus musculus [6]): Active | Ratio ED50 (Mus musculus [7]): 24 | Activity [9]: Active | Activity [10]: Active | Activity [16]: Active | ED50 (Mus musculus [21]): 550.4 pmol | ED50 (Mus musculus [23]): 23.06 pmol | Time (Mus musculus [24]): 10 min | Time (Mus musculus [28]): 10 min | Activity [30]: Active

CN1CC[C@]23c4c5ccc(O)c4O[C@H]2[C@@H](O)C=C[C@H]3[C@H]1C5 [MORPHINE]
ED50 (Mus musculus [19]): 7.8 mg/kg | ED50 (Mus musculus [26]): 2.51 mg/kg

O=C(N[C@@H]1CC[C@@]2(O)[C@H]3Cc4ccc(O)c5c4[C@@]2(CCN3CC2CC2)[C@H]1O5)c1cc2cc(F)ccc2[nH]1
Activity [2]: Active | Activity (Mus musculus [6]): inactive | Activity [16]: inactive | MPE (Mus musculus [21]): <60% | ED50 (Mus musculus [23]): 295 pmol | Time (Mus musculus [28]): 10 min

O=C(N[C@@H]1CC[C@@]2(O)[C@H]3Cc4ccc(O)c5c4[C@@]2(CCN3CC2CC2)[C@H]1O5)c1cc2ccccc2s1
Activity [1]: Active | Activity [2]: Active | Activity [9]: Active | Activity [10]: Active | Activity [16]: Active | MPE (Mus musculus [21]): <60% | MPE (Mus musculus [23]): <60% | Time (Mus musculus [28]): 20 min | Activity [30]: Active
